Screens: PubChem BioAssay, several laboratories
C2C12 statin = suppressors of simvastatin-induced myotoxicity in C2C12 myotubes | ATP luminescence, 48 h; scaled: DMSO 0, geranylgeraniol control 100 | rescue of ATP level, % at 7.49 µM | 330,000 compounds, 0.78% hits;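 active means mean ATP rescue above about 67%, or every replicate alone reaching that limit, limit read from the data, passing the limit was not always enough; inconclusive means no clear call, values can overlap the other calls; inactive means mean under the limit and some replicate under it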;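 further: myotubes were challenged with 10 µM simvastatin during compound exposure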
Cneo AK release = causes C. neoformans cell lysis; adenylate kinase release luminescence, 4 h; normalised: neutral wells 0, clomiphene wells 100; lysis activity, % at 15 µM; 360,000 compounds, 0.2% hits; AID 651654;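 active means mean lysis activity across replicates of at least 80%, whatever share of replicates individually reach that level; inactive means mean lysis activity below 80%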
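Assay system: log-phase C. neoformans yeast / Quantity: yeast cell density of 5 × 10^6 cells/mL / Medium: fresh YPD growth medium / Compound: single dose / Timing: static 4 h at 37 °C with compound, 1 h detection / Measured by: adenylate kinase release luminescence / Read-out: lysis from increased AK signal / Benchmarks: Clomiphene as positive lysis control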
Efflux pump mplx = inhibitors of Candida antifungal efflux pumps expressed in yeast; S. cerevisiae Candida pump triplex, Nile Red efflux; inhibition, % at 10 µM; 330,000 compounds, 0.44% hits; AID 485275;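 active means plate passing quality check with inhibition over a set limit, or well fluorescence over plate mean plus 4 SD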;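 further: Nile Red retained in pooled yeast measured as flow cytometry median fluorescence; higher means more Nile Red kept so more efflux inhibition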
Mot1-301 SUMO = SUMOylation pathway inhibition by Mot1-301 growth rescue; S. cerevisiae Mot1-301 growth rescue, ATP luminescence, 38.5C; percent above DMSO median, 100 means doubled; growth rescue, % at 18.8 µM; 320,000 compounds, 1% hits; AID 2716;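 active means every valid replicate shows activation above 250% relative to neutral control wells; inactive means the rest, any valid replicate at or below 250%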
Hits are given with their value; – = inactive; ? = inconclusive; · = no result given; + = active, no number; ! = a repeat was not active. Rows were chosen to be rich in hits. Some 1.8% of all compounds tested hit in one or more screens of this group.

SMILES	C2C12 statin	Cneo AK release	Efflux pump mplx	Mot1-301 SUMO
O=C(O)CCC(C(=O)O)n1c(O)c(C2=c3ccccc3=NC2=O)sc1=S (stereo not given)	112	–	–	–
CO[C@H]1CN(C)C(=O)c2ccc(NC(=O)NC(C)C)cc2OC[C@@H](C)NC[C@H]1C	–	82	·	·
O=C(O)C1CCCCC1C(=O)Nc1ccccn1 (stereo not given)	105.0	–	–	–
COc1ccc(C2C(C(=O)OCC(=O)NC(C)(C)C)CCC(=O)N2c2ccc(C)cc2)cc1OC (stereo not given)	–	–	–	·
CCOCC(=O)NCc1ccc2c(c1)OCO2	76	–	–	–
CCOC(=O)c1sc2nc(C3CC3)cc(-c3ccc(F)cc3)c2c1N	–	–	–	–
CCOC(=O)CN(C(=O)CNC(=O)c1cccs1)C(C(=O)NC1CCCC1)c1ccncc1 (stereo not given)	·	·	–	–
O=C(COc1ccc(Cl)cc1)Nc1ccc(C(=O)O)cc1NC(=O)COc1ccc(Cl)cc1	–	–	–	–
O=C(CS(=O)c1ccc(F)cc1)Nc1ccccc1Cl (stereo not given)	·	·	–	+
O=C(Cn1c(=O)[nH]n(-c2ccccc2)c1=O)N1CCCc2ccccc21	86	–	–	–
CCOC(=O)c1ccc(-c2c(-c3ccc4c(c3)OCO4)noc2C)cc1F	–	–	–	–
CC(C)CNC(=O)C1(C)CCCN1C(=O)CCc1cccs1 (stereo not given)	–	–	·	·
CC(=O)Nc1ccc(OCCCNC(=O)c2c(-c3ccccc3)noc2C)cc1	·	·	–	–
Cc1ccc(C(=O)Nc2ccc3ncccc3c2)cc1	–	129	–	–
CN1C(=O)CC(N2CCN(C(c3ccccc3)c3ccccc3)CC2)C1=O (stereo not given)	·	–	–	–
CCN1C/C(=C/c2ccc(N3CCOCC3)cc2)C(=O)/C(=C/c2ccc(N3CCOCC3)cc2)C1	·	·	–	–
N#C[C@H]1[C@@H](c2ccccc2)[C@H](CO)N1S(=O)(=O)c1ccc(-c2ccccc2)cc1	–	–	·	·
CCN(CC)c1ccc(NC(=O)c2cc3ccccc3o2)c(C)c1	159	–	–	–
CC1(C)OC(=O)N(c2ccccc2)C12C=Cc1c(ccc3ccccc13)O2 (stereo not given)	–	–	–	274
COc1ccc(CN(C)C[C@H]2OCCCC[C@@H](C)Oc3ccc(NC(=O)c4ccccc4)cc3C(=O)N([C@H](C)CO)C[C@@H]2C)cc1	–	101.9!	·	·
O=C1CSC(=Nc2ccccc2)N1	94.9	–	–	–
COc1cc(SC)ccc1C(=O)NC1CCCCC1	80.8	–	–	–
Cc1ccn2cc(-c3ccc4c(c3)NC(=O)CO4)nc2c1	·	·	–	–
COc1cc(SC)ccc1C(=O)Nc1ccccc1C#N	98.7	–	–	–
CC(C)c1ccc(NC(=O)C2CCCCC2C(=O)O)cc1 (stereo not given)	–	–	–	+
SMILES	C2C12 statin	Cneo AK release	Efflux pump mplx	Mot1-301 SUMO
O=C(Cc1cccc2ccccc12)N/N=C/c1ccc(OC(=O)/C=C/c2ccco2)cc1	–	–	–	–
CCOC(=O)c1ccc(NC(=O)N2CCCCC2)cc1	137	–	–	·
CCCCOC(=O)Cn1c(-c2ccccc2)nc2ccccc2c1=O	·	–	–	553
O=c1c2cnn(-c3ccc(F)cc3)c2ncn1Cc1ccccc1	158	–	–	–
C[C@@H]1CCCCO[C@@H](CN(C)C(=O)Nc2cccc3ccccc23)[C@H](C)CN([C@H](C)CO)C(=O)c2cc(NS(=O)(=O)c3ccc(Cl)cc3)ccc2O1	87	–	·	·
CCOC(=O)Cc1csc(SCC(=O)N2CCN(c3ccc(OC)cc3)CC2)n1	–	–	–	–
CCOC(=O)NNc1ccccc1	·	·	–	–
Cc1ccc(C(=O)n2nnc3ccccc32)cc1[N+](=O)[O-]	–	91	–	–
C[C@H](CO)N1C[C@H](C)[C@@H](CN(C)Cc2ccc(C(F)(F)F)cc2)Oc2ccc(NC(=O)Cc3cn(C)c4ccccc34)cc2CC1=O	114.8	–	·	·
Cn1c(N)c(C(=O)COC(=O)CCC(=O)c2ccc(F)cc2)c(=O)n(C)c1=O	–	–	–	–
Cc1ccc(O)c(CNc2cccc3cccnc23)c1	·	·	–	–
CCC(=O)N1CCN(c2nc(CC)nc3sc4c(c23)CCCC4)CC1	–	–	–	–
CCCCOC(=O)CSc1nc(N)c(C#N)c(-c2ccc(OCC)cc2)c1C#N	·	–	–	–
CCCC#Cc1ccc2c(c1)O[C@H](CN(C)CCC)[C@H](C)CN([C@@H](C)CO)S2(=O)=O	–	103	·	·
Cc1ccc(Oc2ccc(C=O)cn2)cc1	·	·	–	–
Cc1cc(C(=O)Nc2cccc3c2O[C@@H](CN(C)S(=O)(=O)c2ccccc2)[C@@H](C)CN([C@@H](C)CO)C3=O)n(C)n1	–	104	·	·
CCOC(=O)N1CCN(C(=O)CNCc2cccs2)CC1	93	–	–	–
CCOC(=O)c1c(NC(=O)COC(=O)c2nccnc2N)sc(C(=O)N(C)C)c1C	–	–	–	–
CCN=C1S/C(=C\c2ccc(N3CCOCC3)cc2C)C(=O)N1CC	·	·	–	–
CC(=O)OC1CC(n2ccc(NC(=O)c3ccccc3)nc2=O)OC1CO (stereo not given)	128	–	–	–
CC(C)NC(=O)Nc1ccc2c(c1)C(=O)N([C@H](C)CO)C[C@H](C)[C@@H](CN(C)Cc1ccc(C(F)(F)F)cc1)O2	–	–	·	·
Cc1ccc(S(=O)(=O)N2CCOCC2)cc1NC(=O)CSc1nc(N)cc(=O)[nH]1	–	–	–	–
O=C(C[C@@H]1CC[C@@H]2[C@H](COC[C@H](O)CN2S(=O)(=O)c2cccc(Cl)c2)O1)Nc1ccccc1	–	–	·	·
C[C@H](CCC(=O)O)[C@H]1CC[C@H]2[C@@H]3CC[C@@H]4C[C@H](O)CC[C@]4(C)[C@H]3C[C@H](O)[C@]12C	–	–	–	422
C[C@H](CO)N1C[C@H](C)[C@H](CN(C)C(=O)Nc2cccc3ccccc23)OCCCC[C@H](C)Oc2ccc(NS(=O)(=O)c3ccc(Cl)cc3)cc2C1=O	135	–	·	·
SMILES	C2C12 statin	Cneo AK release	Efflux pump mplx	Mot1-301 SUMO
COc1ccccc1-c1ccc2c(c1)O[C@@H](CN(C)C(=O)c1cccnc1)[C@H](C)CN([C@@H](C)CO)S2(=O)=O	–	84	·	·
CC(C)=CCC(C)(C)C1OCCN1C(=O)c1ccccc1 (stereo not given)	·	–	–	–
O=C(CS(=O)c1cccc(C(F)(F)F)c1)Nc1ccccc1Cl (stereo not given)	–	–	–	·
O=C(NCCO)c1c(O)c2cccc3c2n(c1=O)CC3	·	·	–	–
COc1cccc(CNC(=O)C[C@@H]2C=C[C@H](NC(C)=O)[C@@H](CO)O2)c1	–	–	·	·
CCCCS(=O)(=O)/C=C\C=C/S(=O)(=O)CCCC	·	·	–	–
CCN(Cc1nc2ccccc2n1C)c1ccccc1	–	–	–	–
CC(=O)N1CCN(c2nnnn2-c2ccccc2)CC1	126.3	–	–	–
CC1C/C(=C/c2ccccn2)C(=O)/C(=C/c2ccccn2)C1 (stereo not given)	·	·	–	–
COc1ccc(-c2noc(CCCC(=O)NCCc3ccccc3)n2)cc1OC	150.9	–	–	–
C[C@@H](NC(=O)C[C@@H]1CC[C@H]2[C@@H](COC[C@@H](O)CN2Cc2cc(F)ccc2F)O1)c1ccccc1	–	101	·	·
